Here are results for 10 compounds from ChEMBL document CHEMBL4330148, “Discovery and Characterization of Cyclic and Acyclic Trypsin Inhibitors from Momordica dioica” (J Nat Prod, 2019).

Series [1] has as its system HT-29. The series is described as follows: Cytotoxicity against human HT-29 cells after 24 hrs by MTT assay. Type of series: cell-based. Conditions: ht-29, 24 h. Put shortly:
(§1)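 HT-29, MCF7 and PC-3 cells were grown in DMEM with 10% FBS and 1% penicillin–streptomycin at 37 °C under 5% CO2. They were seeded at 2000 cells/well and grown 24 h. Peptides were added in triplicate at final concentrations of 0.05–100 μM for 24 h. 1% Triton X-100 and medium alone served as controls. MTT (5 mg/mL in PBS) was added for 4 h, formazan was dissolved in DMSO, and absorbance was read at 570 nm.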

The subject of series [2] is MCF7. The series is described as follows: Cytotoxicity against human MCF7 cells after 24 hrs by MTT assay. Type of series: cell-based. Conditions: mcf7, 24 h. Put shortly: as §1
For orientation: Tetrazolium assays rely on reduction of a dye to a coloured formazan, in cell work by metabolically active cells.

The test system of series [3] is PC-3. Nature of the series: Cytotoxicity against human PC3 cells after 24 hrs by MTT assay. It is filed as cell-based. Conditions: pc-3, 24 h. The gist of the method:
as §1

The nature of series [4]: Stability in 100% human serum at 30 uM after 24 hrs by RP-HPLC analysis. It is filed as ADME, cell-free.
The nature of series [5]: Cytotoxicity against Spodoptera frugiperda Sf9 cells after 3 hrs by MTT assay. Conditions: sf9, 3 h.
For series [6], the species on record is Bos taurus. The series is described as follows: Inhibition of bovine pancreatic trypsin at 0.1 to 100 uM preincubated for 30 mins followed by L-BAPNA substrate addition and measured after 10 mins. The gist of the method: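 Bovine pancreatic trypsin was dissolved in 1 mM HCl and diluted to 0.45 mg/mL in 50 mM Tris, 20 mM CaCl2, pH 8.2. Peptides (1 mM stock, eight-point 2-fold dilutions) were preincubated with trypsin for 30 min at 37 °C. L-BAPNA (0.435 mg/mL, 1% DMSO) was added for 10 min at room temperature, the reaction was stopped with 30% HOAc, and A410 was read. MCoTI-II was the reference inhibitor. Triplicate.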

The nature of series [7]: Drug metabolism in 100% human serum at 30 uM up to 4 hrs by RP-HPLC analysis. Type of series: ADME, cell-free.

Calls of active or inactive are those of the source. No cut-off for these calls is given here. Bridge positions count the residues as written; N and C are the ends. Peptide text beside a SMILES is read from it.

Take `CC[C@H](C)[C@@H]1NC(=O)[C@@H]2CSSC[C@H](NC(=O)[C@@H](NC(=O)[C@H](CCCNC(=N)N)NC(=O)[C@@H]3CCC(=O)N3)C(C)C)C(=O)N3CCC[C@H]3C(=O)N[C@@H](CCCNC(=N)N)C(=O)N[C@@H]([C@@H](C)CC)C(=O)N[C@@H](CC(C)C)C(=O)N[C@@H](CCCCN)C(=O)N[C@@H](CCCCN)C(=O)N[C@H]3CSSC[C@H](NC1=O)C(=O)N[C@@H](CCC(N)=O)C(=O)NCC(=O)N[C@@H](CC(N)=O)C(=O)NCC(=O)N[C@@H](Cc1ccc(O)cc1)C(=O)N[C@H](C(=O)NCC(N)=O)CSSC[C@H](NC(=O)[C@H](CC(=O)O)NC(=O)[C@H](CO)NC(=O)[C@H](CC(=O)O)NC(=O)[C@H](CCCNC(=N)N)NC(=O)[C@H](CCCNC(=N)N)NC3=O)C(=O)N1CCC[C@H]1C(=O)NCC(=O)N[C@@H](CCC(=O)O)C(=O)N2`: the Activity entry in series [1], in series [2], in series [3] and in series [5] was “Non-Toxic” each time. Besides, the Stability result in series [4] is given as “Stable”.

For the compound `CC[C@H](C)[C@@H]1NC(=O)[C@@H]2CSSC[C@@H]3NC(=O)[C@H](C)NC(=O)CNC(=O)CNC(=O)[C@H](CC(=O)O)NC(=O)[C@H](CO)NC(=O)CNC(=O)[C@H](CO)NC(=O)CNC(=O)[C@@H]4CSSC[C@H](NC(=O)[C@H](CC(=O)O)NC(=O)[C@H](CO)NC(=O)[C@H](CC(=O)O)NC(=O)[C@H](CCCNC(=N)N)NC(=O)[C@H](CCCNC(=N)N)NC(=O)[C@H](CSSC[C@H](NC1=O)C(=O)N[C@@H](CCCNC(=N)N)C(=O)NCC(=O)N[C@@H](CC(N)=O)C(=O)NCC(=O)N[C@@H](Cc1ccc(O)cc1)C(=O)N4)NC(=O)[C@H](CCCNC(=N)N)NC(=O)[C@H](CCC(N)=O)NC(=O)[C@H](CC(C)C)NC(=O)[C@H]([C@@H](C)CC)NC(=O)[C@H](CCCCN)NC(=O)[C@@H]1CCCN1C3=O)C(=O)N1CCC[C@H]1C(=O)NCC(=O)N[C@@H](C)C(=O)N2` (cyclo(ACICRGNGYCGSGSDGGACPKILQRCRRDSDCPG); disulfide 2-19, 4-26, 10-32), in series [6], the inhibition result was “Active”. The Activity result in series [1], in series [2], in series [3] and in series [5] was “Non-Toxic” in each case. Moreover, the Stability entry in series [4] is recorded as “Stable”.

For `CC[C@H](C)[C@@H]1NC(=O)[C@@H]2CSSC[C@@H]3NC(=O)[C@H](C)NC(=O)CNC(=O)CNC(=O)[C@H](CC(=O)O)NC(=O)[C@H](CO)NC(=O)CNC(=O)[C@H](CO)NC(=O)CNC(=O)[C@@H]4CSSC[C@H](NC(=O)[C@H](CC(=O)O)NC(=O)[C@H](CO)NC(=O)[C@H](CC(=O)O)NC(=O)[C@H](CCCNC(=N)N)NC(=O)[C@H](CCCNC(=N)N)NC(=O)[C@H](CSSC[C@H](NC1=O)C(=O)N[C@@H](CCC(N)=O)C(=O)NCC(=O)N[C@@H](CC(N)=O)C(=O)NCC(=O)N[C@@H](Cc1ccc(O)cc1)C(=O)N4)NC(=O)[C@H](CCCCN)NC(=O)[C@H](CCCCN)NC(=O)[C@H](CC(C)C)NC(=O)[C@H]([C@@H](C)CC)NC(=O)[C@H](CCCNC(=N)N)NC(=O)[C@@H]1CCCN1C3=O)C(=O)N1CCC[C@H]1C(=O)N[C@@H](CO)C(=O)N[C@@H](C)C(=O)N2`, the inhibition entry in series [6] is “Active”. Besides, the Activity entry in series [1], in series [2], in series [3] and in series [5] was “Non-Toxic” throughout. The Stability entry in series [4] was “Stable”.

Regarding `CC[C@H](C)[C@@H]1NC(=O)[C@H](CCCCN)NC(=O)[C@@H]2CCCN2C(=O)[C@@H]2CSSC[C@@H]3NC(=O)[C@H](C)NC(=O)CNC(=O)[C@@H]4CCCN4C(=O)[C@@H]4CSSC[C@H](NC(=O)[C@H](Cc5ccc(O)cc5)NC(=O)CNC(=O)[C@H](CC(N)=O)NC(=O)CNC(=O)[C@H](CCC(N)=O)NC(=O)[C@H](CSSC[C@H](NC(=O)[C@H](CCCCN)NC(=O)[C@H](CCC(N)=O)NC(=O)[C@H](CC(C)C)NC1=O)C(=O)N[C@@H](CCCNC(=N)N)C(=O)N[C@@H](CCCNC(=N)N)C(=O)N[C@@H](CC(=O)O)C(=O)N[C@@H](CO)C(=O)N[C@@H](CC(=O)O)C(=O)N4)NC(=O)[C@H](C(C)C)NC3=O)C(=O)NCC(=O)N[C@@H](CO)C(=O)NCC(=O)N[C@@H](CO)C(=O)N[C@@H](CC(=O)O)C(=O)NCC(=O)NCC(=O)N[C@@H](C)C(=O)N2`, the Activity result in series [1], in series [2], in series [3] and in series [5] was “Non-Toxic” in each case. Further, in series [4], the Stability entry is “Stable”.

Turning to `CC[C@H](C)[C@@H]1NC(=O)[C@H](CCCNC(=N)N)NC(=O)[C@@H]2CCCN2C(=O)[C@@H]2CSSC[C@@H]3NC(=O)[C@H](C)NC(=O)CNC(=O)[C@@H]4CCCN4C(=O)[C@@H]4CSSC[C@H](NC(=O)[C@H](Cc5ccc(O)cc5)NC(=O)CNC(=O)[C@H](CC(N)=O)NC(=O)CNC(=O)[C@H](CCCNC(=N)N)NC(=O)[C@H](CSSC[C@H](NC(=O)[C@H](CCCCN)NC(=O)[C@H](CCCCN)NC(=O)[C@H](CC(C)C)NC1=O)C(=O)N[C@@H](CCCNC(=N)N)C(=O)N[C@@H](CCCNC(=N)N)C(=O)N[C@@H](CC(=O)O)C(=O)N[C@@H](CO)C(=O)N[C@@H](CC(=O)O)C(=O)N4)NC(=O)[C@H](C(C)C)NC3=O)C(=O)NCC(=O)N[C@@H](CO)C(=O)NCC(=O)N[C@@H](CO)C(=O)N[C@@H](CC(=O)O)C(=O)NCC(=O)NCC(=O)N[C@@H](C)C(=O)N2`, the inhibition entry in series [6] was “Active”. Moreover, the Activity entry in series [1], in series [2], in series [3] and in series [5] was “Non-Toxic” in each case. The Stability result in series [4] is on record as “Stable”.

For `CC[C@H](C)[C@@H]1NC(=O)[C@H](CCCNC(=N)N)NC(=O)[C@@H]2CCCN2C(=O)[C@@H]2CSSC[C@@H]3NC(=O)[C@H](C)NC(=O)[C@H](CO)NC(=O)[C@@H]4CCCN4C(=O)[C@@H]4CSSC[C@H](NC(=O)[C@H](Cc5ccc(O)cc5)NC(=O)CNC(=O)[C@H](CC(N)=O)NC(=O)CNC(=O)[C@H](CCC(N)=O)NC(=O)[C@H](CSSC[C@H](NC(=O)[C@H](CCCCN)NC(=O)[C@H](CCC(N)=O)NC(=O)[C@H](CC(C)C)NC1=O)C(=O)N[C@@H](CCCNC(=N)N)C(=O)N[C@@H](CCCNC(=N)N)C(=O)N[C@@H](CC(N)=O)C(=O)N[C@@H](CO)C(=O)N[C@@H](CC(=O)O)C(=O)N4)NC(=O)[C@H](C(C)C)NC3=O)C(=O)NCC(=O)N[C@@H](CO)C(=O)NCC(=O)N[C@@H](CO)C(=O)N[C@H](CC(=O)O)C(=O)NCC(=O)NCC(=O)N[C@@H](C)C(=O)N2`, in series [6], the inhibition result is “Active”.

As to `CC[C@H](C)[C@@H]1NC(=O)[C@@H]2CSSC[C@H](NC(=O)[C@@H](NC(=O)[C@@H](CCCNC(=N)N)NC(=O)C3CCC(=O)N3)C(C)C)C(=O)N3CCC[C@H]3C(=O)N[C@@H](CCCNC(=N)N)C(=O)N[C@@H]([C@@H](C)CC)C(=O)N[C@@H](CC(C)C)C(=O)N[C@@H](CCCCN)C(=O)N[C@@H](CCCCN)C(=O)N[C@H]3CSSC[C@H](NC1=O)C(=O)N[C@@H](CCC(N)=O)C(=O)NCC(=O)N[C@@H](CC(N)=O)C(=O)NCC(=O)N[C@@H](Cc1ccc(O)cc1)C(=O)N[C@H](C(=O)NCC(N)=O)CSSC[C@H](NC(=O)[C@H](CC(=O)O)NC(=O)[C@H](CO)NC(=O)[C@H](CC(=O)O)NC(=O)[C@H](CCCNC(=N)N)NC(=O)[C@H](CCCNC(=N)N)NC3=O)C(=O)N1CCC[C@H]1C(=O)NCC(=O)N[C@@H](CCC(=O)O)C(=O)N2` (some centres not stated), in series [6], the inhibition result was “Active”.

Regarding `CC[C@H](C)[C@@H]1NC(=O)[C@H](CCCCN)NC(=O)[C@@H]2CCCN2C(=O)[C@@H]2CSSC[C@@H]3NC(=O)[C@H](C)NC(=O)CNC(=O)[C@@H]4CCCN4C(=O)[C@@H]4CSSC[C@H](NC(=O)[C@H](Cc5ccc(O)cc5)NC(=O)CNC(=O)[C@H](CC(N)=O)NC(=O)CNC(=O)[C@H](CCC(N)=O)NC(=O)[C@H](CSSC[C@H](NC(=O)[C@H](CCCCN)NC(=O)[C@H](CCC(N)=O)NC(=O)[C@H](CC(C)C)NC1=O)C(=O)N[C@@H](CCCNC(=N)N)C(=O)N[C@@H](CCCNC(=N)N)C(=O)N[C@@H](CC(=O)O)C(=O)N[C@@H](CO)C(=O)N[C@@H](CC(=O)O)C(=O)N4)NC(=O)[C@H](C(C)C)NC3=O)C(=O)NCC(=O)N[C@@H](CO)C(=O)NCC(=O)N[C@@H](CO)C(=O)N[C@H](CC(=O)O)C(=O)NCC(=O)NCC(=O)N[C@@H](C)C(=O)N2`, the inhibition entry in series [6] was “Active”.

As for H-WQELYQLKY-OH, the Drug metabolism entry in series [7] was “Metabolite_Detected”.

Turning to `CC[C@H](C)[C@@H]1NC(=O)[C@H](CCCNC(=N)N)NC(=O)[C@@H]2CCCN2C(=O)[C@@H]2CSSC[C@@H]3NC(=O)[C@H](C)NC(=O)[C@H](CO)NC(=O)[C@@H]4CCCN4C(=O)[C@@H]4CSSC[C@H](NC(=O)[C@H](Cc5ccc(O)cc5)NC(=O)CNC(=O)[C@H](CC(N)=O)NC(=O)CNC(=O)[C@H](CCC(N)=O)NC(=O)[C@H](CSSC[C@H](NC(=O)[C@H](CCCCN)NC(=O)[C@H](CCC(N)=O)NC(=O)[C@H](CC(C)C)NC1=O)C(=O)N[C@@H](CCCNC(=N)N)C(=O)N[C@@H](CCCNC(=N)N)C(=O)N[C@@H](CC(N)=O)C(=O)N[C@@H](CO)C(=O)N[C@@H](CC(=O)O)C(=O)N4)NC(=O)[C@H](C(C)C)NC3=O)C(=O)NCC(=O)N[C@@H](CO)C(=O)NCC(=O)N[C@@H](CO)C(=O)N[C@@H](CC(=O)O)C(=O)NCC(=O)NCC(=O)N[C@@H](C)C(=O)N2`, the Activity result in series [1], in series [2], in series [3] and in series [5] was “Non-Toxic” in each case. The Stability entry in series [4] is listed as “Stable”.
